Measurements as given in ChEMBL document CHEMBL2151034, “Synthesis, biological evaluation and molecular docking studies of 3-(triazolyl)-coumarin derivatives: effect on inducible nitric oxide synthase” (Eur J Med Chem, 2012).
The source made the active and inactive calls. The calls are words filed in the database; no cut-off is given here.

System: not listed separately
Assay: Induction of necrosis in Wistar rat neutrophils
Assay type: cell-based
Conditions: neutrophil

Structure (SMILES) | Activity
CCCCCCn1cc(-c2cc3ccccc3oc2=O)nn1 | Non-toxic
CCCCCCCCn1cc(-c2cc3ccccc3oc2=O)nn1 | Non-toxic
CCCCCCCCCCn1cc(-c2cc3ccccc3oc2=O)nn1 | Non-toxic
O=c1oc2ccccc2cc1-c1cn(-c2ccccc2)nn1 | Non-toxic

System: Neutrophil
Assay: Antiinflammatory activity in Wistar rat neutrophils assessed as inhibition of LPS-stimulated TNFalpha production at 1000 uM after 18 hrs by ELISA
Assay type: functional, cell-based
Conditions: not given
How it was run: (§1)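 Rat peritoneal neutrophils elicited by intraperitoneal oyster glycogen, 1 × 10⁶ cells, incubated 18 h at 37 °C in 5% CO2 in medium alone (basal) or with LPS, with compounds in HBSS added at the same time. Supernatant frozen at −80 °C. TNF-α and PGE2 quantified by ELISA in pg/ml. Compared against HBSS-treated cells. Mean ± s.e.m. of 4 independent assays.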

Structure (SMILES) | inhibition
CCCCCCn1cc(-c2cc3ccccc3oc2=O)nn1 | inactive
CCCCCCCCn1cc(-c2cc3ccccc3oc2=O)nn1 | inactive
CCCCCCCCCCn1cc(-c2cc3ccccc3oc2=O)nn1 | inactive
O=c1oc2ccccc2cc1-c1cn(-c2ccccc2)nn1 | inactive

System: Rattus norvegicus
Assay: Antiinflammatory activity in LPS-induced rat subcutaneous dorsal inflamed tissue assessed as reduction of neutrophil recruitment at 50 mg/kg, ip after 4 hrs post LPS challenge by Giemsa staining
Assay type: functional, organism-based
Design: dose 50 mg/kg
Conditions: not given
How it was run: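 Rat dorsal air pouch: 10 mL sterile air injected subcutaneously, refilled with 10 mL on day 7. On day 10, 50 mg/kg in 1 mL sterile PBS was given intraperitoneally (per methods) at the same time as LPS (1.5 mg/mL) was injected into the pouch; controls got PBS. Exudate leukocytes were counted 4 h later by Neubauer chamber and dyed smears. Mean ± s.e.m., 3 animals/group.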

Structure (SMILES) | Activity
N=C(N)NN | Active
O=c1oc2ccccc2cc1-c1cn(-c2ccccc2)nn1 | Active

Target: Nitric oxide synthase, inducible (Rattus norvegicus) (UniProt Q06518)
Assay: Inhibition of iNOS activity in LPS-stimulated Wistar rat neutrophils at 100 uM after 18 hrs by enzymatic assay
Conditions: not given
How it was run: (§2)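 Neutrophils treated 18 h with LPS and compound, then homogenized in cold 50 mM Tris-HCl pH 7.4 with 1 mM PMSF and 1 mM L-citrulline. Homogenates incubated 30 min at 37 °C with 1 mM NADPH. Activity expressed as pmol L-citrulline/min/mg protein, with protein by Bradford. Calcium-independent (iNOS) activity defined by omitting CaCl2 and adding 1 mM EGTA; 1 mM L-NAME used as control. Mean ± s.e.m., n = 4.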

Chain of Nitric oxide synthase, inducible (Rattus norvegicus) (Q06518 whole entry): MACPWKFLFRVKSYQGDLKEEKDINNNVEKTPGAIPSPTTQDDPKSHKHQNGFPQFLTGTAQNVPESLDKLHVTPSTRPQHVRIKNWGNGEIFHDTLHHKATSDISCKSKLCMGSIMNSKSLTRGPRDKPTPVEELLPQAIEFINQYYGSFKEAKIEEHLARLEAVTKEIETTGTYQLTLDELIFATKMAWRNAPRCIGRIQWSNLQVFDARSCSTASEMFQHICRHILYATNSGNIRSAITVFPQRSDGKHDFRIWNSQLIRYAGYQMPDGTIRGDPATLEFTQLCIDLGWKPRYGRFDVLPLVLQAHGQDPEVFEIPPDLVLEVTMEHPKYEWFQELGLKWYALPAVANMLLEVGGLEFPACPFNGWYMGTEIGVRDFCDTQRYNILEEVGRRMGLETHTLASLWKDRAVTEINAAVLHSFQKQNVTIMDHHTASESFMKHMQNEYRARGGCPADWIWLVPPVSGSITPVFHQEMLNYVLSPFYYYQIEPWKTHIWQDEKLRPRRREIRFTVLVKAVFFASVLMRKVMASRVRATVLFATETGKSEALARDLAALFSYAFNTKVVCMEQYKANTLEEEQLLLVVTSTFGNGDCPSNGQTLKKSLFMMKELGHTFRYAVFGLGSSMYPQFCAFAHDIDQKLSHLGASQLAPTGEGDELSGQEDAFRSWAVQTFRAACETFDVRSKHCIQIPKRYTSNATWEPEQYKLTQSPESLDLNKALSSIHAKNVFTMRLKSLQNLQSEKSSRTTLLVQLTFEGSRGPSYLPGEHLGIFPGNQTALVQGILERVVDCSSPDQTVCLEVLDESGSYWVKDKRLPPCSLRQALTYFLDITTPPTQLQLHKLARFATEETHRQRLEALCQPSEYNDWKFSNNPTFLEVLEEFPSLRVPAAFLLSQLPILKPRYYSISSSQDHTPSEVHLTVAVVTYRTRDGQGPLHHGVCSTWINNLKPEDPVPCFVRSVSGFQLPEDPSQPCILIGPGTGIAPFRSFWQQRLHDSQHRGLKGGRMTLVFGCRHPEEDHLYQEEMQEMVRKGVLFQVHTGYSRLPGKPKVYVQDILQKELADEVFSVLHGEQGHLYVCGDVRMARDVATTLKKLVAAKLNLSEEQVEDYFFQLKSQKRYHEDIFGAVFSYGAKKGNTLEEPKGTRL

Structure (SMILES) | inhibition
CCCCCCn1cc(-c2cc3ccccc3oc2=O)nn1 | Active
CCCCCCCCn1cc(-c2cc3ccccc3oc2=O)nn1 | Active
CCCCCCCCCCn1cc(-c2cc3ccccc3oc2=O)nn1 | Active
O=c1oc2ccccc2cc1-c1cn(-c2ccccc2)nn1 | Active

System: Neutrophil
Assay: Inhibition of LPS-induced iNOS expression in Wistar rat neutrophils assessed as reduction of NO production after 18 hrs by Western blot analysis
Assay type: functional, cell-based
Conditions: not given
How it was run: (§3)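 Glycogen-elicited Wistar rat neutrophils, 1 × 10⁶ cells, incubated 18 h with LPS plus compound or control. Protein: homogenate in 50 mM Tris pH 7.4 with PMSF, 50 µg run on 7% SDS-PAGE, blocked with casein, mouse monoclonal anti-iNOS at 500 ng/mL, HRP chemiluminescence, densitometry normalized to β-actin. mRNA: real-time PCR against GAPDH, quantified by the Liu and Saint method. Mean ± s.e.m. of 4 independent assays.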

Structure (SMILES) | inhibition
CCCCCCn1cc(-c2cc3ccccc3oc2=O)nn1 | Active
CCCCCCCCn1cc(-c2cc3ccccc3oc2=O)nn1 | Active
CCCCCCCCCCn1cc(-c2cc3ccccc3oc2=O)nn1 | Active
O=c1oc2ccccc2cc1-c1cn(-c2ccccc2)nn1 | Active

System: Neutrophil
Assay: Antiinflammatory activity in Wistar rat neutrophils assessed as inhibition of LPS-stimulated PGE2 production at 100 uM after 18 hrs by ELISA
Assay type: functional, cell-based
Conditions: not given
How it was run: (§4)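 Glycogen-elicited peritoneal neutrophils from male Wistar rats, 1 × 10⁶ cells, 18 h at 37 °C in 5% CO2 with or without E. coli LPS (serotype 026:B6). Compounds given at the same time, dissolved in HBSS; HBSS-treated cells serve as control. Nitrite measured by Griess reaction (absorbance at 550 nm, 10 min). PGE2 measured by ELISA in supernatant stored frozen at −80 °C. Mean ± s.e.m. of 4 independent assays.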

Structure (SMILES) | inhibition
CCCCCCn1cc(-c2cc3ccccc3oc2=O)nn1 | inactive
CCCCCCCCn1cc(-c2cc3ccccc3oc2=O)nn1 | inactive
CCCCCCCCCCn1cc(-c2cc3ccccc3oc2=O)nn1 | inactive
O=c1oc2ccccc2cc1-c1cn(-c2ccccc2)nn1 | inactive

System: Neutrophil
Assay: Antiinflammatory activity in Wistar rat neutrophils assessed as inhibition of LPS-stimulated PGE2 production at 1000 uM after 18 hrs by ELISA
Assay type: functional, cell-based
Conditions: not given
How it was run: as §4

Structure (SMILES) | inhibition
CCCCCCn1cc(-c2cc3ccccc3oc2=O)nn1 | inactive
CCCCCCCCn1cc(-c2cc3ccccc3oc2=O)nn1 | inactive
CCCCCCCCCCn1cc(-c2cc3ccccc3oc2=O)nn1 | inactive
O=c1oc2ccccc2cc1-c1cn(-c2ccccc2)nn1 | inactive

System: Neutrophil
Assay: Antiinflammatory activity in Wistar rat neutrophils assessed as reduction of LPS-stimulated TNFalpha production at 100 uM after 18 hrs by ELISA
Assay type: functional, cell-based
Conditions: not given
How it was run: as §1

Structure (SMILES) | Activity
CCCCCCn1cc(-c2cc3ccccc3oc2=O)nn1 | inactive
CCCCCCCCn1cc(-c2cc3ccccc3oc2=O)nn1 | inactive
CCCCCCCCCCn1cc(-c2cc3ccccc3oc2=O)nn1 | inactive
O=c1oc2ccccc2cc1-c1cn(-c2ccccc2)nn1 | inactive

System: not listed separately
Assay: Inhibition of LPS-stimulated NO production in Wistar rat neutrophils at 10 uM after 18 hrs by Griess method
Conditions: neutrophil

Structure (SMILES) | Activity
CCCCCCn1cc(-c2cc3ccccc3oc2=O)nn1 | Toxic

System: Neutrophil
Assay: Antiinflammatory activity in Wistar rat neutrophils assessed as reduction of TNFalpha production at 100 uM after 18 hrs by ELISA
Assay type: functional, cell-based
Conditions: not given
How it was run: as §1

Structure (SMILES) | Activity
CCCCCCn1cc(-c2cc3ccccc3oc2=O)nn1 | inactive
CCCCCCCCn1cc(-c2cc3ccccc3oc2=O)nn1 | inactive
CCCCCCCCCCn1cc(-c2cc3ccccc3oc2=O)nn1 | inactive
O=c1oc2ccccc2cc1-c1cn(-c2ccccc2)nn1 | inactive

Target: Nitric oxide synthase, inducible (Rattus norvegicus) (UniProt Q06518)
Assay: Inhibition of iNOS in LPS-stimulated Wistar rat neutrophils assessed as decrease in total NOS activity at 100 uM after 18 hrs by enzymatic assay
Conditions: not given
How it was run: as §2

Structure (SMILES) | inhibition
CCCCCCn1cc(-c2cc3ccccc3oc2=O)nn1 | Active
CCCCCCCCn1cc(-c2cc3ccccc3oc2=O)nn1 | Active
CCCCCCCCCCn1cc(-c2cc3ccccc3oc2=O)nn1 | Active
O=c1oc2ccccc2cc1-c1cn(-c2ccccc2)nn1 | Active

Target: T1, Nitric oxide synthase 3 (Rattus norvegicus) (UniProt Q62600)
T1 sequence (whole entry): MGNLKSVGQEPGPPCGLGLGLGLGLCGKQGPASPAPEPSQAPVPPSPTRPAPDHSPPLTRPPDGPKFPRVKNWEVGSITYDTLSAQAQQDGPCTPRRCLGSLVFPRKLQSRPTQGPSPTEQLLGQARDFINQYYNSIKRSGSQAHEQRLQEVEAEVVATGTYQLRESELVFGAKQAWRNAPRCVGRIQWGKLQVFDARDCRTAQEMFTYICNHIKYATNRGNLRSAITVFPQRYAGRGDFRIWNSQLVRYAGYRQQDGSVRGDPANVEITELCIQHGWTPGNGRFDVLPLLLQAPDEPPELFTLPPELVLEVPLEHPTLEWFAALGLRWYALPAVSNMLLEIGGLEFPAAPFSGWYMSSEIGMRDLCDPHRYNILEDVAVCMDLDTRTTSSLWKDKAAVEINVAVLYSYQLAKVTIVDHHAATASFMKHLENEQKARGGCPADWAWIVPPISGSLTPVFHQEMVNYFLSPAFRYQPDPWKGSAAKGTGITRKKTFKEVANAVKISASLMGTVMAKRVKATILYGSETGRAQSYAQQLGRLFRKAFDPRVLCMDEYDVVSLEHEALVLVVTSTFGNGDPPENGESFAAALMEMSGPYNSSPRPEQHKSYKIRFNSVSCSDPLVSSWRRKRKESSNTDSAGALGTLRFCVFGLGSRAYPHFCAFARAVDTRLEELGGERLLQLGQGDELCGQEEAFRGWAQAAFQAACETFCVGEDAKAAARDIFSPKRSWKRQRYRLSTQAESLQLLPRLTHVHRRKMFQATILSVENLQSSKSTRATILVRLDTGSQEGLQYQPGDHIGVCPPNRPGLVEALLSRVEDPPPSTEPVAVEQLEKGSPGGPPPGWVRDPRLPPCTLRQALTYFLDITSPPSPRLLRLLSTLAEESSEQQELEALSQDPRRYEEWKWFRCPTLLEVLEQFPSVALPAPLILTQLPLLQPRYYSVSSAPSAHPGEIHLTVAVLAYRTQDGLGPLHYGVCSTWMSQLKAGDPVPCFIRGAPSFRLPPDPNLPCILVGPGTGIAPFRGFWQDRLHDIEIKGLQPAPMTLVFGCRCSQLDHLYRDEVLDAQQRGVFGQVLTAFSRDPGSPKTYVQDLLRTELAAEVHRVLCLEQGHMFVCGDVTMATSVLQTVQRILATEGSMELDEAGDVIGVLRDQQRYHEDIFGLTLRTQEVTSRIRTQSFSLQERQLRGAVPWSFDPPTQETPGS
Assay: Inhibition of eNOS in rat PMEC assessed as reduction in nitrite level at 100 uM after 48 hrs by Griess method
Conditions: not given
How it was run: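 Primary microvascular endothelial cells from rat cremaster muscle explants, grown in DMEM with 20% fetal calf serum and used at confluence after subculture. Incubated 48 h at 37 °C in 5% CO2 without LPS, with coumarin compounds or L-NAME at 100 µM. Nitrite in supernatant measured by Griess reaction at 550 nm. Mean ± s.e.m. of 4 independent assays.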

Structure (SMILES) | inhibition
CCCCCCn1cc(-c2cc3ccccc3oc2=O)nn1 | Active
CCCCCCCCn1cc(-c2cc3ccccc3oc2=O)nn1 | inactive
CCCCCCCCCCn1cc(-c2cc3ccccc3oc2=O)nn1 | inactive
O=c1oc2ccccc2cc1-c1cn(-c2ccccc2)nn1 | inactive
COC(=O)[C@@H](N)CCCNC(=N)N[N+](=O)[O-] | Active

System: not listed separately
Assay: Induction of PGE2 production in Wistar rat neutrophils at 100 uM after 18 hrs by ELISA
Assay type: cell-based
Conditions: neutrophil
How it was run: as §1

Structure (SMILES) | Activity
CCCCCCCCn1cc(-c2cc3ccccc3oc2=O)nn1 | Toxic
CCCCCCCCCCn1cc(-c2cc3ccccc3oc2=O)nn1 | Toxic

System: Neutrophil
Assay: Inhibition of iNOS expression in Wistar rat neutrophils assessed as reduction of NO production after 18 hrs by Western blot analysis
Assay type: functional, cell-based
Conditions: not given
How it was run: as §3

Structure (SMILES) | inhibition
CCCCCCn1cc(-c2cc3ccccc3oc2=O)nn1 | Active
CCCCCCCCn1cc(-c2cc3ccccc3oc2=O)nn1 | Active
CCCCCCCCCCn1cc(-c2cc3ccccc3oc2=O)nn1 | Active
O=c1oc2ccccc2cc1-c1cn(-c2ccccc2)nn1 | Active

System: Neutrophil
Assay: Inhibition of LPS-induced iNOS gene expression in Wistar rat neutrophils assessed as decrease in mRNA level after 18 hrs by real-time PCR analysis
Assay type: functional, cell-based
Conditions: not given
How it was run: as §3

Structure (SMILES) | inhibition
O=c1oc2ccccc2cc1-c1cn(-c2ccccc2)nn1 | Active

System: not listed separately
Assay: Induction of apoptosis in Wistar rat neutrophils
Assay type: cell-based
Conditions: neutrophil

Structure (SMILES) | Activity
CCCCCCn1cc(-c2cc3ccccc3oc2=O)nn1 | Non-toxic
CCCCCCCCn1cc(-c2cc3ccccc3oc2=O)nn1 | Non-toxic
CCCCCCCCCCn1cc(-c2cc3ccccc3oc2=O)nn1 | Non-toxic
O=c1oc2ccccc2cc1-c1cn(-c2ccccc2)nn1 | Non-toxic

System: not listed separately
Assay: Cytotoxicity against Wistar rat neutrophils assessed as cell viability
Assay type: cell-based, Neutrophil
Conditions: read-out: Activity

Structure (SMILES) | viability [%]
CCCCCCn1cc(-c2cc3ccccc3oc2=O)nn1 | > 90
CCCCCCCCn1cc(-c2cc3ccccc3oc2=O)nn1 | > 90
CCCCCCCCCCn1cc(-c2cc3ccccc3oc2=O)nn1 | > 90
O=c1oc2ccccc2cc1-c1cn(-c2ccccc2)nn1 | > 90

System: not listed separately
Assay: Induction of TNFalpha production in Wistar rat neutrophils at 100 uM after 18 hrs by ELISA relative to vehicle-treated control
Assay type: cell-based
Conditions: neutrophil
How it was run: as §1

Structure (SMILES) | Activity
CCCCCCn1cc(-c2cc3ccccc3oc2=O)nn1 | Toxic

System: Neutrophil
Assay: Inhibition of LPS-induced cytoplasmic iNOS expression in Wistar rat neutrophils assessed as decrease in protein level after 18 hrs by Western blot analysis
Assay type: functional, cell-based
Conditions: not given
How it was run: as §3

Structure (SMILES) | inhibition
O=c1oc2ccccc2cc1-c1cn(-c2ccccc2)nn1 | Active

System: Neutrophil
Assay: Antiinflammatory activity in Wistar rat neutrophils assessed as inhibition of LPS-stimulated NO production at 10 to 100 uM after 18 hrs by Griess method
Assay type: functional, cell-based
Conditions: not given
How it was run: as §4

Structure (SMILES) | inhibition
CCCCCCCCn1cc(-c2cc3ccccc3oc2=O)nn1 | Active
CCCCCCCCCCn1cc(-c2cc3ccccc3oc2=O)nn1 | Active
O=c1oc2ccccc2cc1-c1cn(-c2ccccc2)nn1 | Active
